The source made the active and inactive calls. The calls are words filed in the database; no cut-off is given here.
Assays:
Type in all cases: cell-based
[1] = target: T1, Toll-like receptor 8 (Homo sapiens) (UniProt Q9NR97); experiment: Agonist activity at human TLR8 stably expressed in HEK293 cells cotransfected with secreted alkaline phosphatase assessed as induction of NFkappaB activation by measuring maximal response by quanti-blue SEAP reporter gene-based spectrophotometric method; details: filed as agonist
T1 sequence (whole entry): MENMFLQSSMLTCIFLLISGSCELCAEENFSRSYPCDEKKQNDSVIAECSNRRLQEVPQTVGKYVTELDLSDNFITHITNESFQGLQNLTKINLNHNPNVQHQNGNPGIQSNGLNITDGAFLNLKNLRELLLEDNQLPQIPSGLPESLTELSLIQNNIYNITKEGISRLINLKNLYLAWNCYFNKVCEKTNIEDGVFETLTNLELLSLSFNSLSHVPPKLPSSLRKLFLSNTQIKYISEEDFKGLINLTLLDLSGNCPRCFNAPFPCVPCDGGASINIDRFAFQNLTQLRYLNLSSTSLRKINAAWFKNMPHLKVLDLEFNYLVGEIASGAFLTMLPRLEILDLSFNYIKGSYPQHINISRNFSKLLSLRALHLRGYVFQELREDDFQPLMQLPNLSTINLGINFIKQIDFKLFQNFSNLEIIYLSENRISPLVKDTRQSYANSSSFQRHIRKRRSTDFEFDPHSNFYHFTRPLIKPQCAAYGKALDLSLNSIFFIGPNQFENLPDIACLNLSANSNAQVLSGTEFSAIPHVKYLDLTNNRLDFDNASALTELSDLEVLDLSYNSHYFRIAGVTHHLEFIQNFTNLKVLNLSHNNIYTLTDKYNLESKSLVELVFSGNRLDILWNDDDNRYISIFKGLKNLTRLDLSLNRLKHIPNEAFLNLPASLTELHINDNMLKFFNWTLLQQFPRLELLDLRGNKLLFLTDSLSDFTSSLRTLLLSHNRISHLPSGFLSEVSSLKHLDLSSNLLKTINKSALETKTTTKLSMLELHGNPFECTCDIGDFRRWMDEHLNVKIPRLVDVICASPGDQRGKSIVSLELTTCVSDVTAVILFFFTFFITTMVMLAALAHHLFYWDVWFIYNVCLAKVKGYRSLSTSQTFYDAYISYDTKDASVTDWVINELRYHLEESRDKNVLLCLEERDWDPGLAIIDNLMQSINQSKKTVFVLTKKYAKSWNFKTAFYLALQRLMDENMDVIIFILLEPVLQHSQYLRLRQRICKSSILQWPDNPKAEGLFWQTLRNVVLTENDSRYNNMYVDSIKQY
How it was run: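 TLR8/sAP HEK293 reporter cells, about 10^5 cells/ml, were exposed to graded ligand concentrations, and sAP was read at 620 nm with a chromogenic detection medium. Maximal response was compared across the dose-response curve, with area under the curve also reported. Quadruplicate samples were used.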

Toll-like receptor 4 = Toll-like receptor 4 (Homo sapiens, UniProt O00206); experiment: Agonist activity at human TLR4 stably expressed in HEK293 cells cotransfected with secreted alkaline phosphatase assessed as induction of NFkappaB activation by quanti-blue SEAP reporter gene based spectrophotometric method
How it was run: (§1)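 HEK293 cells stably co-transfected with the matching human TLR (2, 3, 4, 5, 7, 8 or 9) and NF-κB/AP-1-driven secreted alkaline phosphatase were kept in selection medium. About 10^5 cells/ml were incubated with graded concentrations of stimulus. sAP was read at 620 nm with a chromogen in detection medium. EC50 came from four-parameter logistic fits on quadruplicates.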

Toll-like receptor 5 = Toll-like receptor 5 (Homo sapiens, UniProt O60602); experiment: Agonist activity at human TLR5 stably expressed in HEK293 cells cotransfected with secreted alkaline phosphatase assessed as induction of NFkappaB activation by quanti-blue SEAP reporter gene based spectrophotometric method; how it was run: as §1
[2] = target: T2, Toll-like receptor 9 (Homo sapiens) (UniProt Q9NR96); experiment: Agonist activity at human TLR9 stably expressed in HEK293 cells cotransfected with secreted alkaline phosphatase assessed as induction of NFkappaB activation by quanti-blue SEAP reporter gene based spectrophotometric method; how it was run: as §1
T2 sequence (whole entry): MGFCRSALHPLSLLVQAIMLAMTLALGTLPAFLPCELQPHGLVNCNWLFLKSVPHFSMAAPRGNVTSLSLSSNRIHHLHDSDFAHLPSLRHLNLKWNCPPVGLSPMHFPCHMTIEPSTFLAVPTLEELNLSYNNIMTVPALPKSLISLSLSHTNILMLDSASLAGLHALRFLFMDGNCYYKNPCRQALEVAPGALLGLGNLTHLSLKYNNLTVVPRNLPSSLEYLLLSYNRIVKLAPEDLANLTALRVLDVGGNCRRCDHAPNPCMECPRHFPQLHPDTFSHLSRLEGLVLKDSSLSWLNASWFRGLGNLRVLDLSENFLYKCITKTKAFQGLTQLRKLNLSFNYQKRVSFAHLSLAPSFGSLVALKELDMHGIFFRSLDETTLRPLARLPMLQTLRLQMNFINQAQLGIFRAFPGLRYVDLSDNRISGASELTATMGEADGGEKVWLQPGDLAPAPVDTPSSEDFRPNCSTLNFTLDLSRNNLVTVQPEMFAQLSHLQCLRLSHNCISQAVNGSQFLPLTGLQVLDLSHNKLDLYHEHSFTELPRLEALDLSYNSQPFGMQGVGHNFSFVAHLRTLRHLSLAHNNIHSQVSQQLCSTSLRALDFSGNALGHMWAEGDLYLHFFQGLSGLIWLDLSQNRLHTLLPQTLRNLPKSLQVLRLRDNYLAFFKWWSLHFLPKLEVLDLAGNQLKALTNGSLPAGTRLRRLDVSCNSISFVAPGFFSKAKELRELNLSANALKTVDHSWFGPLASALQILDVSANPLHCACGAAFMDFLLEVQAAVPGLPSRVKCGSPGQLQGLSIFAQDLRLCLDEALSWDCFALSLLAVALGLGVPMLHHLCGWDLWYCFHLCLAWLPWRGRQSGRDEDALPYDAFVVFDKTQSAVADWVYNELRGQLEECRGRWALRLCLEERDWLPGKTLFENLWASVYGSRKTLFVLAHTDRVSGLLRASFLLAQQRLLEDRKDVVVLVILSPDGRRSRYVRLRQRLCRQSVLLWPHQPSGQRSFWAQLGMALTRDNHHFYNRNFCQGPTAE

Sequence of Toll-like receptor 5 (O60602 whole entry): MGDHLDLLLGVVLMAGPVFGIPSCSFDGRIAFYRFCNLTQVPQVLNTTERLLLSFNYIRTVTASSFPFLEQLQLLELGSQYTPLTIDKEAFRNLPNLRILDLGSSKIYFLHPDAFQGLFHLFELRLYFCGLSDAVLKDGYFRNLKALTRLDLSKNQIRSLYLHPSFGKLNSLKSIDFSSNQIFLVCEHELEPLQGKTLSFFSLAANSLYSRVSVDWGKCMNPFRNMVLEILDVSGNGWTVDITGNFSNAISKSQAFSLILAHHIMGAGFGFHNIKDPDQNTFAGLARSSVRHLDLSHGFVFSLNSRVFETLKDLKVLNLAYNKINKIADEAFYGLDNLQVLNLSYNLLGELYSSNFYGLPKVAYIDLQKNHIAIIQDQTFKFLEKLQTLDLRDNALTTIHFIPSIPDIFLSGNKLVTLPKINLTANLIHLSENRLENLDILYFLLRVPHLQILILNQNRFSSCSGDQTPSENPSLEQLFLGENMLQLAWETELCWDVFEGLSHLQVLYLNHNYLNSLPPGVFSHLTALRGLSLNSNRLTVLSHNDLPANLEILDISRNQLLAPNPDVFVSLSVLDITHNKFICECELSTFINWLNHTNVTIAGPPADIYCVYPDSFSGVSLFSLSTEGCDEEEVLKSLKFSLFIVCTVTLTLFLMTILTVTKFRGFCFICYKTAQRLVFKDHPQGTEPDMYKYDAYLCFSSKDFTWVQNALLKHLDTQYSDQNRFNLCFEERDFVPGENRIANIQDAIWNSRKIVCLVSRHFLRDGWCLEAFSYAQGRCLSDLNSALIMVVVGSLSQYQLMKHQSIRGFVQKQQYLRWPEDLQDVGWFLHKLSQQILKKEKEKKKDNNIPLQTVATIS
Sequence of Toll-like receptor 4 (O00206 whole entry): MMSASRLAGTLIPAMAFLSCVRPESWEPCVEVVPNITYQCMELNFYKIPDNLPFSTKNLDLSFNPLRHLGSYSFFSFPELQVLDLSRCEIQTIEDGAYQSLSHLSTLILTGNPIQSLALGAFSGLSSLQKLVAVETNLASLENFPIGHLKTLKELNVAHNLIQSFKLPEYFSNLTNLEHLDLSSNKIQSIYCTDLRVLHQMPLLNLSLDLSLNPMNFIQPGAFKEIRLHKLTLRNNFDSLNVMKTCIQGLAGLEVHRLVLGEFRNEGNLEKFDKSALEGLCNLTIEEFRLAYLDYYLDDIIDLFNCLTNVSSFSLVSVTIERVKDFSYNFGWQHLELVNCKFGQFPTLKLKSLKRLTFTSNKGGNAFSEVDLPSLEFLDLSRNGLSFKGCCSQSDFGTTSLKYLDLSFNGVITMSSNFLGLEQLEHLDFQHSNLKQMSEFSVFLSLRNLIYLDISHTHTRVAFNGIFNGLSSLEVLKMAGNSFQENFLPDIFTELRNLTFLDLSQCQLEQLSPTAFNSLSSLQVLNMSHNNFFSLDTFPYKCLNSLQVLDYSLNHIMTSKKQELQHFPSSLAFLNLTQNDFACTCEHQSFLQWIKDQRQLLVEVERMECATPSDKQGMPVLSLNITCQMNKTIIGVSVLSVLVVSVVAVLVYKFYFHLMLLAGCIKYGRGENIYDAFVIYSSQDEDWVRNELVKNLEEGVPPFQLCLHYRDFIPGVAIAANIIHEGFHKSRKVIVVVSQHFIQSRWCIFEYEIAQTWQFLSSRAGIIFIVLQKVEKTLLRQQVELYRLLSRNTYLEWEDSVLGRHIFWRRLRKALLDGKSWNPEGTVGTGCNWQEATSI

Structure (SMILES) | RUmax [1] | Activity (Toll-like receptor 4) | Activity (Toll-like receptor 5) | Activity [2]
CCCCCn1cc(-c2cccc(OC)c2)nc1N | 1.2 | inactive | inactive | inactive
CCCCCn1cc(-c2ccccc2Cl)nc1N | 1 | inactive | inactive | inactive
CCCCCn1cc(-c2cccc(Cl)c2)nc1N | 0.9 | inactive | inactive | inactive
CCCCCn1cc(-c2cccc3ccccc23)nc1N | 0.9 | inactive | inactive | inactive
CCCCCn1cc(-c2ccccc2C(=O)OC)nc1N | 1.2 | inactive | inactive | inactive
CCCCCn1cc(-c2ccc(C(=O)OC)cc2)nc1N | 0.7 | inactive | inactive | inactive
CCCCCn1c(N)nc(-c2ccccc2)c1-c1ccccc1 | 0.52 | inactive | inactive | inactive
CCCCCn1cc(-c2cc(OC)c(OC)c(OC)c2)nc1N | 0.8 | inactive | inactive | inactive
CCCCCn1cc(-c2cccc(C(F)(F)F)c2)nc1N | 0.6 | inactive | inactive | inactive
CCCCCn1cc(-c2ccc(OC)cc2)nc1N | 0.7 | inactive | inactive | inactive
CCCCCn1cc(CCc2ccccc2)nc1N | 0.9 | inactive | inactive | inactive
CCCCCn1cc(-c2ccc(Cl)cc2)nc1N | 0.5 | inactive | inactive | inactive
CCCCCn1cc(-c2ccc(N)cc2)nc1N | 0.6 | inactive | inactive | inactive
CCCCCn1cc(-c2ccccc2C(F)(F)F)nc1N | 0.9 | inactive | inactive | inactive
CCCCCn1cc(-c2ccccc2F)nc1N | 1.4 | inactive | inactive | inactive
CCCCCn1cc(-c2c(C)cccc2C)nc1N | 1.2 | inactive | inactive | inactive
CCCCCn1cc(-c2ccccc2O)nc1N | 0.9 | inactive | inactive | inactive
CCCCCn1cc(-c2cccc(F)c2)nc1N | 1.6 | inactive | inactive | inactive
CCCCCn1cc(-c2ccc3ccccc3c2)nc1N | 0.42 | inactive | inactive | inactive

Structure (SMILES) | RUmax [1] | Activity (Toll-like receptor 4) | Activity (Toll-like receptor 5) | Activity [2]
CCCCCn1cc(-c2ccc(F)cc2)nc1N | 2 | inactive | inactive | inactive
CCCCCn1cc(-c2ccc(C)cc2)nc1N | 0.9 | inactive | inactive | inactive
CCCCCn1cc(Cc2ccccc2)nc1N | 1 | inactive | inactive | inactive
CCCCCn1cc(-c2cc(C)ccc2C)nc1N | 0.9 | inactive | inactive | inactive
CCCCCn1c(-c2ccccc2)cnc1N.Cl |  | inactive | inactive | inactive
CCCCCn1cc(-c2ccccc2)nc1N | 2 | inactive | inactive | inactive
CCCCCn1cc(-c2ccc(C)cc2C)nc1N | 1.2 | inactive | inactive | inactive
CCCCCn1cc(-c2ccc(C(N)=O)cc2)nc1N | 0.8 | inactive | inactive | inactive
CCCCCn1cc(-c2ccccc2C)nc1N | 1.4 | inactive | inactive | inactive
CCCCCn1cc(-c2ccc(-c3ccccc3)cc2)nc1N | 0.47 | inactive | inactive | inactive
CCCCCn1cc(-c2cccc(C)c2OC)nc1N | 0.7 | inactive | inactive | inactive
CCCCCn1cc(-c2ccc(C(F)(F)F)cc2)nc1N | 0.8 | inactive | inactive | inactive
CCCCCn1cc(-c2ccccc2OC)nc1N | 1.6 | inactive | inactive | inactive
CCCCCn1cc(-c2ccccc2CC)nc1N | 0.8 | inactive | inactive | inactive
CCCCCn1cc(-c2cccc(OC)c2OC)nc1N | 0.6 | inactive | inactive | inactive
CCCCCn1cc(-c2cccnc2)nc1N | 1.8 | inactive | inactive | inactive
CCCCCn1cc(-c2c(C)noc2C)nc1N | 0.7 | inactive | inactive | inactive
CCCCCn1cc(-c2ccccc2OCc2ccccc2)nc1N.Cl |  | inactive | inactive | inactive
